PP1 counter – blocks human PP1-alpha phosphatase, a PP5 counter-screen. purified PP1alpha, OMFP fluorescence. inhibition, % at 6.7 µM. 320,000 compounds, 0.9% hits. P62136;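 active = inhibition above the mean inhibition of all tested compounds plus 3 SD, computed separately for each screening campaign, cut at about 15% in these data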
Target sequence (P62136 whole entry, looked up): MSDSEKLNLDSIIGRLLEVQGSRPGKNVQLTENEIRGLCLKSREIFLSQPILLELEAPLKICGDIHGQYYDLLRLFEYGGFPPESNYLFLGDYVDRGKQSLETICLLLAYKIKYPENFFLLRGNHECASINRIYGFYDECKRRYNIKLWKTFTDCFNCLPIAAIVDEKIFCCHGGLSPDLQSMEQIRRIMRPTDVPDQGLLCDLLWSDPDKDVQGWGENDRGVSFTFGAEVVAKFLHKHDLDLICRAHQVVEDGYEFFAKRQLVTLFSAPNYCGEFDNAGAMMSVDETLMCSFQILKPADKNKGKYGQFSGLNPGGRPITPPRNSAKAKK
p97 inhibitor – inhibitors of human p97 ATPase | P55072 | recombinant p97 ATPase, Kinase-Glo ATP luminescence, 3 h | inhibition, % at 8 µM | 220,000 compounds, 0.42% hits | AID 1481; in the data active = inhibition above about 15%;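 also: 0% = DMSO vehicle and 100% = wells lacking enzyme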
PP5 inh – blocks human protein phosphatase 5 activity; 320,000 compounds, 0.18% hits; inhibition, % at 6.7 µM; P53041; purified PP5c, OMFP substrate fluorescence;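 active = inhibition above the campaign's mean inhibition across all tested compounds plus 3 SD, cut at about 9.5% in these data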;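 also: 0% = DMSO only and 100% = 100 µM cantharidin control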
PKD1 inh – PKD1 (human) kinase inhibition | Q15139 | PKD1 kinase fluorescence polarization assay | inhibition, % (test concentration not listed) | 200,000 compounds, 0.056% hits | AID 797; in the data active = inhibition above about 50%
Hsp70 activator – Hsp70 transcriptional activation, primary screen; AID 1203; activation, % at 10 µM; 200,000 compounds, 0.04% hits; HeLa Hsp70 promoter luciferase reporter, luminescence; scaled: vehicle 0, proteasome-inhibitor control 100%;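 active = activation above the mean across all tested compounds plus 3 SD, cutoff set per campaign, cut at about 5.5% in these data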;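 also: 100% = MG132 at 30 µM as the positive control and 0% = DMSO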
RBBP9 inh – human RBBP9 hydrolase inhibition | recombinant RBBP9, FP-Rh probe fluorescence polarization | inhibition, % at 7.94 µM | 220,000 compounds, 0.2% hits;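 active = inhibition above the campaign mean of all tested compounds plus 3 SD, cut at about 14% in these data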;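 also: plate controls were DMSO wells with RBBP9 for no effect and wells lacking RBBP9 protein for full effect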
Target sequence (O75884 whole entry, looked up): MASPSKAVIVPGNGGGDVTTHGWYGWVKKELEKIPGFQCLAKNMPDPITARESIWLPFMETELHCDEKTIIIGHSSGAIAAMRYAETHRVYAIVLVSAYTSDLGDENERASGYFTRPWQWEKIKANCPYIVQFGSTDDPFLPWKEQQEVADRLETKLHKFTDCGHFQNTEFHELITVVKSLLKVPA
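Test system – recombinant human RBBP9 · Input – RBBP9 2.5 µM in dispensing solution, pre-mixing · Medium – Tris buffer pH 8.0, NaCl, Pluronic · Schedule – preincubation 30 min plus labeling 45 min at 25 °C · Measured by – fluorescence polarization · Measure – % inhibition · Controls – DMSO and no-protein wells · Replicates – one well per compound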
PP1 inh confirm – human PP1 phosphatase inhibition, confirmation. shares compounds with PP1 counter. purified PP1alpha, OMFP substrate fluorescence. inhibition, % at 6.7 µM. 1,900 compounds, 52% hits;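 active = mean PP1 inhibition above a set limit taken from the earlier primary screen, cut at about 15% in these data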
PP5 counter – counter-screen for PP1 inhibitors: human PP5 phosphatase inhibition; shares compounds with PP1 counter; inhibition, % at 6.7 µM; 1,900 compounds, 4% hits; purified PP5c, OMFP fluorescence;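 active = mean PP5 inhibition over triplicate wells above about 9.5% taken from the earlier PP1 screen, limit read from the data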
The depositor's hits bear a star; nt = no result given. In the library only some 1.5% were active in any assay of this set; here they are far more common.

SMILES	PP1 counter	p97 inhibitor	PP5 inh	PKD1 inh	Hsp70 activator	RBBP9 inh	PP1 inh confirm	PP5 counter
O=C(CSCC(=O)N1CCN(c2ccccc2)CC1)Nc1nc(-c2ccc(Cl)s2)cs1	26.7*	1.3	4.1	17.0	-0.3	-5.8	4.6	0.4
COc1cccc(C2C(C(=O)c3cc4ccccc4o3)=C(O)C(=O)N2CCN2CCOCC2)c1 (stereo unspecified)	0.9	nt	1.7	nt	nt	nt	nt	nt
O=C(c1ccccc1)N1CCN(C(=O)c2nn3c(C(F)(F)F)cc(-c4ccco4)nc3c2Br)CC1	19.4*	nt	-1.5	nt	nt	nt	-3.0	-2.8
O=C(COC(=O)/C(=C/c1cccs1)c1cccs1)NC(c1ccccc1)c1ccccc1	20.3*	2.1	4.3	-7.5	-0.2	-12.3	11.1	-0.1
CC1CC1C(=O)OCC(=O)Nc1cccc([N+](=O)[O-])c1 (stereo unspecified)	-0.8	-5.1	-1.2	-2.2	-0.2	-14.7	nt	nt
CCOC(=O)c1cnc(-n2nc(C)cc2C)nc1NC1CCCCC1	55.2*	1.5	5.8	-3.9	0.1	-2.7	53.9*	0.7
COCc1cc(CN2CCN(C)CC2)c(O)c2ncccc12	2.0	2.6	-0.4	-0.6	0.1	-7.5	nt	nt
CCOC(=O)c1c(NC(=O)COC(=O)c2ccc(NC(=O)CC#N)cc2)sc(C(=O)NC)c1C	19.7*	nt	-1.8	nt	nt	nt	10.6	-4.5
c1ccc(Nc2nc(-c3ccccn3)cs2)cc1	49.6*	-3.5	6.3	-1.0	0.5	-4.9	46.1*	3.2
COc1cccc(NC(=O)CN(C)C(=O)c2ccc(-n3cncn3)c([N+](=O)[O-])c2)c1	-3.2	nt	2.8	nt	nt	nt	nt	nt
Cc1ccc(F)cc1NC(=O)C1C2CCC(O2)C1C(=O)O (stereo unspecified)	55.2*	nt	63.5*	nt	nt	nt	20.4*	25.9*
CCCCc1ccc(-c2nc(NC(=O)C3C4CCC(O4)C3C(=O)O)sc2C)cc1 (stereo unspecified)	74.9*	0.8	75.2*	-15.9	0.1	8.2	34.8*	40.3*
Nc1nc2c(s1)COc1ccccc1-2	-1.6	1.3	0.2	4.4	0.1	-8.4	nt	nt
N#Cc1ccc(Cl)cc1NC(=O)COC(=O)[C@H](CCC(N)=O)NC(=O)c1ccc(F)cc1	1.6	4.6	0.6	-6.9	-0.2	-10.8	nt	nt
N=C1/C(=C/c2ccc(-c3cccc(C(=O)O)c3)o2)C(=O)N=C2SC=C(c3ccccc3)N12	71.7*	12.8	2.3	5.6	0.0	-5.1	44.2*	-3.3
Cc1cccc2c1Sc1ccc(Cl)cc1CC2N1CCNCC1 (stereo unspecified)	18.8*	nt	2.7	nt	nt	nt	-3.7	-2.2
Cc1ccc(C(=O)c2oc3nc(C)cc(C)c3c2N)cc1	20.8*	1.0	2.9	-4.3	0.2	-7.5	-4.2	-7.4
O=C(Nc1nc(-c2ccccn2)cs1)c1cccc(-n2cnnn2)c1	27.1*	-1.8	-0.8	nt	nt	-8.7	21.3*	-1.8
C/C=C(/C)C(=O)Nc1cccc(C2=NOC3(C2)C[C@H](C(N)=O)N(C(=O)c2ccccc2)C3)c1 (stereo partly specified)	41.6*	nt	5.7	nt	nt	nt	0.7	-2.1
Cc1cc(N2C(=O)C(O)=C(C(=O)c3cccs3)C2c2cccc(Br)c2)no1 (stereo unspecified)	5.0	6.4	-1.1	nt	nt	9.4	nt	nt
COc1cccc(NC(=O)C2C3C=CC(C3)C2C(=O)O)c1 (stereo unspecified)	-0.2	nt	-1.6	nt	nt	nt	nt	nt
Cn1c(SCc2ccc(F)cc2Cl)nc2ccccc2c1=O	3.6	nt	4.3	nt	nt	nt	nt	nt
CNc1ccc(Br)cc(C(=O)/C=C/c2ccc(OC)cc2)c1=O	4.6	5.4	3.0	-1.7	-0.2	1.7	nt	nt
CC(=O)Nc1ccc(S(=O)(=O)N(C)CC(=O)Nc2ccc(F)c(F)c2F)cc1	-2.5	nt	0.2	nt	nt	nt	nt	nt
CC(/C=C1\SC(=S)N(CCC(=O)Nc2ccccc2O)C1=O)=C\c1ccccc1	14.1	nt	0.6	nt	nt	nt	nt	nt
SMILES	PP1 counter	p97 inhibitor	PP5 inh	PKD1 inh	Hsp70 activator	RBBP9 inh	PP1 inh confirm	PP5 counter
CCCn1c(=O)c(C(=O)NNC(=O)c2cccc([N+](=O)[O-])c2)c(O)c2ccccc21	19.8*	nt	0.1	nt	nt	nt	19.2*	-0.9
CCc1nnc(NC(=O)CN2CCN(c3cccc(OC)c3)CC2)s1	33.6*	-2.8	0.9	-7.1	-0.1	-2.7	-4.3	-4.4
O=C(NNc1ccc(Cl)cc1)c1c(F)cccc1Cl	-9.5	2.7	1.8	nt	nt	-4.5	nt	nt
Cc1ccc(CS(=O)(=O)c2ccc(C(=O)N3CCN(c4ccccn4)CC3)cc2[N+](=O)[O-])cc1	-4.1	5.5	5.5	-2.1	0.0	3.5	nt	nt
O=P(O)(O)CP(=O)(O)O	25.3*	2.3	5.0	-20.1	-0.3	-2.1	37.9*	5.0
CCOc1ccc(NC(=NCc2ccc3c(c2)OCO3)SC2CC(=O)N(c3ccc(C(=O)O)cc3)C2=O)cc1 (stereo unspecified)	19.3*	4.1	5.3	8.0	0.1	-8.2	8.1	6.1
CCn1c(=O)c(C(=O)Nc2ncccc2C)c(O)c2ccccc21	21.3*	0.1	-1.5	1.5	-0.2	-0.8	25.4*	-1.3
O=S(=O)(c1ccc(F)cc1)c1snnc1-c1ccccc1	-1.8	3.8	1.2	-3.3	0.1	-1.1	nt	nt
CCN(Cc1ccc2c(c1)OCO2)C(=O)CSc1nc(C)nc2sc(C)c(C)c12	1.1	nt	1.8	nt	nt	nt	nt	nt
O=C(N/N=C/c1cc([N+](=O)[O-])cc([N+](=O)[O-])c1O)/C(=C\c1cccs1)NC(=O)c1ccccc1	20.7*	8.7	1.4	5.5	-0.4	0.0	30.4*	-2.5
O=[N+]([O-])c1ccc(N2CCCCC2)c(Cl)c1N1CCCCC1	47.4*	-1.1	1.0	-4.6	-0.2	1.7	-2.3	-3.1
CC(C)CC(=O)Nc1cccc(-c2cn3ccsc3n2)c1	2.6	0.8	-2.4	-5.0	0.9	-9.5	nt	nt
Cc1ccccc1C(=O)N1CCC(C(=O)OCc2nc(N)nc(Nc3ccccc3)n2)CC1	-0.1	nt	0.1	nt	nt	nt	nt	nt
CCCn1c(N)c(C(=O)CSc2nc(C)cs2)c(=O)[nH]c1=O	-2.1	-1.1	0.6	-8.3	-0.4	5.3	nt	nt
Cn1c(N)c(C(=O)CSc2n[nH]c(-c3ccccc3)n2)c(=O)n(C)c1=O	1.1	nt	4.2	nt	nt	nt	nt	nt
C#CCOCCOCCOCCNc1nc(N2CCN(C(=O)CCCCCCCCCCNC(=O)[C@H]([C@@H](C)CC)n3cc(CCCCCN)nn3)CC2)nc(N2CCN(C(=O)CCCCCCCCCCNC(=O)[C@H](CO)n3cc(CCCCCN)nn3)CC2)n1	53.2*	nt	4.7	nt	nt	nt	25.6*	-2.1
Cc1ccc(C)c(Nc2cc(C)nc3ccccc23)c1	2.1	nt	1.3	nt	nt	nt	nt	nt
O=C(NCCC1CCCCN1S(=O)(=O)c1ccc(Cl)cc1)C(=O)NCc1ccncc1 (stereo unspecified)	30.7*	nt	2.1	nt	nt	nt	-2.5	0.9
N/C(=N\NC(=O)c1cccs1)c1cc2cc(Cl)ccc2oc1=O	-0.2	8.4	1.1	nt	nt	4.9	nt	nt
O=C(NNC(=S)NC(=O)c1ccc(F)cc1)c1cccnc1	-4.5	nt	3.7	nt	nt	nt	nt	nt

Compound activity deposited in PubChem BioAssay by several laboratories.
